Measurements as given in ChEMBL document CHEMBL1157083, “Characterization of tamulamides A and B, polyethers isolated from the marine dinoflagellate Karenia brevis” (J Nat Prod, 2010).

Assays:
Ovis aries [1] = assay: Bronchoconstriction in sheep asthma model assessed as pulmonary airflow resistance at 10 pg/ml administered through aerosol for 20 breaths by pneumotachography relative to control; assay type: functional
[2] = Displacement of [3H]PbTx-3 from rat brain synaptosome voltage-sensitive sodium channel site 5 after 1 hr by rapid filtration based scintillation counting; assay type: tissue-based
Outline: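 Rat brain synaptosomes (0.1 mg protein/mL final) were incubated on ice for at least 1 h with about 1.5 nM [3H]-PbTx-3 and competitor (0 to 10 μM). Buffer was HEPES/choline chloride medium, pH 7.4, with 1 mg/mL BSA. Bound label was filtered and counted by scintillation. Apparent Ki came from one-site competition fits, with ≥3 experiments each run in duplicate or triplicate.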

Gambusia affinis [3] = assay: Toxicity in mosquito fish assessed as time required for mortality at 200 nM; assay type: organism-based; settings: in vivo, 0.2 µM
Outline: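 Fish received 0.2 mL of test solution or an EtOH vehicle in tank water, giving 25-200 nM final. Five fish were used per concentration. Fish were watched for 24 h or until death. Time of death in minutes is given as mean ± S.E.M., compared by t-test.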

Ovis aries [4] = assay: Bronchoconstriction in sheep 1988 asthma model assessed as pulmonary airflow resistance at 10 pg/ml administered through aerosol for 20 breaths by pneumotachography relative to control; assay type: functional
Gambusia affinis [5] = assay: Toxicity in mosquito fish at 25 to 200 nM up to 24 hrs; assay type: organism-based; settings: in vivo, 0.2 µM
Outline: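 Fish each received 0.2 mL test solution or EtOH vehicle (0.2 mL), giving final water concentrations of 0, 25, 50, 100 or 200 nM. PbTx-2 positive control at 200 nM. Five fish per concentration. Monitored for 24 hours or until death; time of death as mean ± S.E.M., two-way Student's t-test.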

Ovis aries [6] = assay: Bronchoconstriction in sheep 2164 asthma model assessed as pulmonary airflow resistance at 10 pg/ml administered through aerosol for 20 breaths by pneumotachography relative to control; assay type: functional
Ovis aries [7] = assay: Bronchoconstriction in sheep 2263 asthma model assessed as pulmonary airflow resistance at 10 pg/ml administered through aerosol for 20 breaths by pneumotachography relative to control; assay type: functional
Ovis aries [8] = assay: Bronchoconstriction in sheep 2297 asthma model assessed as pulmonary airflow resistance at 10 pg/ml administered through aerosol for 20 breaths by pneumotachography relative to control; assay type: functional

Row | SMILES | Activity (Ovis aries [1]) [%] | Ki [2] [nM] | Activity (Gambusia affinis [3]) | Activity (Ovis aries [4]) [%] | Activity (Gambusia affinis [5]) | Activity (Ovis aries [6]) [%] | Activity (Ovis aries [7]) [%] | Activity (Ovis aries [8]) [%]
1 | C=C(COC(=O)c1ccc2ccccc2c1)C[C@@H]1C[C@H](O)[C@]2(C)O[C@@H]3C[C@@H]4O[C@@H]5C[C@]6(C)O[C@]7(C)CC[C@@H]8O[C@@H]9C[C@]%10(C)O[C@@H]%11C(C)=CC(=O)O[C@H]%11C[C@H]%10O[C@H]9C[C@@H](C)[C@H]8O[C@H]7C[C@H]6O[C@@]5(C)C/C=C\[C@H]4O[C@H]3C[C@H]2O1 | 0 |  |  |  |  |  |  | 
2 | C=C(C=O)C[C@@H]1C[C@H](O)[C@]2(C)O[C@@H]3C[C@@H]4O[C@@H]5C[C@]6(C)O[C@]7(C)CC[C@@H]8O[C@@H]9C[C@]%10(C)O[C@@H]%11C(C)=CC(=O)O[C@H]%11C[C@H]%10O[C@H]9C[C@@H](C)[C@H]8O[C@H]7C[C@H]6O[C@@]5(C)C/C=C\[C@H]4O[C@H]3C[C@H]2O1 [BREVETOXIN B] | 226 | 1.2 | Toxic |  |  |  |  | 
3 | C=C/C=C\CC[C@H]1O[C@H]2CC[C@@]3(C)O[C@H]4[C@@H](O)C[C@@]5(C)O[C@@H](CC/C=C(C)/C(C)=C/C=O)[C@@H](C)C[C@H]5O[C@@H]4C[C@@H]3O[C@@H]2CC[C@@]1(C)O [BREVENAL] | 4 | 170 |  |  |  |  |  | 
4 | CC(=O)NC[C@@H]1O[C@@H]2C[C@]3(C)O[C@@H]4C=C[C@@H]5O[C@@H]6C=C[C@@H]7O[C@H](/C=C/C=C/C=O)C=C[C@H]7O[C@H]6C[C@H]5O[C@H]4C[C@H]3O[C@H]2C[C@H]1O [TAMULAMIDE B] |  | 210 |  | 36 | Non-toxic | 34 | 37 | 33
5 | CC(=O)NC[C@@H]1O[C@@H]2C[C@]3(C)O[C@@H]4C=C[C@@H]5O[C@@H]6C=C[C@@H]7O[C@H](/C=C/C=C/C=O)C=C[C@H]7O[C@H]6C[C@H]5O[C@@]4(C)C[C@H]3O[C@H]2C[C@H]1O [TAMULAMIDE A] |  | 2500 |  | 39 | Non-toxic | 43 | 42 | 34
